We go through 13 compounds from article PMC10616755 (RSC Advances, 2023).

Series [1] relates to HCT-116. The following applies: read-out: Cytotoxic activity IC50 HCT-116, cited from earlier work.
Series [2] concerns MCF-7. The following applies: read-out: Cytotoxic activity IC50 MCF-7, cited from earlier work.
For series [3], the system named is HCT-116. The series is described as follows: MTT cytotoxicity assay, HCT-116. The following applies: for SI (HCT-116): selectivity index WI-38 vs HCT-116; for Cytotoxicity grade HCT-116: grade in words in text. In kind it is cell-based, human. The procedure, abridged: (§1)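 MTT viability assay on human HCT-116 and MCF-7 lines. Each test compound was run at 100, 50, 25, 12.5, 6.25, 3.125 and 1.56 μM, with IC50 determined per cell line.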
On the technique in general: Tetrazolium dyes change colour on reduction, which living cells bring about.

Series [4] has as its system MCF-7. Kind of series: MTT cytotoxicity assay, MCF-7. The following applies: for SI (MCF-7): selectivity index WI-38 vs MCF-7; for Cytotoxicity grade MCF-7: grade in words in text. The format is cell-based, human. In outline:
as §1

The nature of series [5]: MTT cytotoxicity on normal lung fibroblast. The format is cell-based, human. The following applies: human, WI-38 normal lung fibroblast cells.
A further series deals with VEGFR-2 (Homo sapiens, UniProt P35968). Kind of series: VEGFR-2. The format is biochemical. The following applies: VEGFR-2 inhibitory activity IC50.
Sequence of VEGFR-2 (P35968 20-1356): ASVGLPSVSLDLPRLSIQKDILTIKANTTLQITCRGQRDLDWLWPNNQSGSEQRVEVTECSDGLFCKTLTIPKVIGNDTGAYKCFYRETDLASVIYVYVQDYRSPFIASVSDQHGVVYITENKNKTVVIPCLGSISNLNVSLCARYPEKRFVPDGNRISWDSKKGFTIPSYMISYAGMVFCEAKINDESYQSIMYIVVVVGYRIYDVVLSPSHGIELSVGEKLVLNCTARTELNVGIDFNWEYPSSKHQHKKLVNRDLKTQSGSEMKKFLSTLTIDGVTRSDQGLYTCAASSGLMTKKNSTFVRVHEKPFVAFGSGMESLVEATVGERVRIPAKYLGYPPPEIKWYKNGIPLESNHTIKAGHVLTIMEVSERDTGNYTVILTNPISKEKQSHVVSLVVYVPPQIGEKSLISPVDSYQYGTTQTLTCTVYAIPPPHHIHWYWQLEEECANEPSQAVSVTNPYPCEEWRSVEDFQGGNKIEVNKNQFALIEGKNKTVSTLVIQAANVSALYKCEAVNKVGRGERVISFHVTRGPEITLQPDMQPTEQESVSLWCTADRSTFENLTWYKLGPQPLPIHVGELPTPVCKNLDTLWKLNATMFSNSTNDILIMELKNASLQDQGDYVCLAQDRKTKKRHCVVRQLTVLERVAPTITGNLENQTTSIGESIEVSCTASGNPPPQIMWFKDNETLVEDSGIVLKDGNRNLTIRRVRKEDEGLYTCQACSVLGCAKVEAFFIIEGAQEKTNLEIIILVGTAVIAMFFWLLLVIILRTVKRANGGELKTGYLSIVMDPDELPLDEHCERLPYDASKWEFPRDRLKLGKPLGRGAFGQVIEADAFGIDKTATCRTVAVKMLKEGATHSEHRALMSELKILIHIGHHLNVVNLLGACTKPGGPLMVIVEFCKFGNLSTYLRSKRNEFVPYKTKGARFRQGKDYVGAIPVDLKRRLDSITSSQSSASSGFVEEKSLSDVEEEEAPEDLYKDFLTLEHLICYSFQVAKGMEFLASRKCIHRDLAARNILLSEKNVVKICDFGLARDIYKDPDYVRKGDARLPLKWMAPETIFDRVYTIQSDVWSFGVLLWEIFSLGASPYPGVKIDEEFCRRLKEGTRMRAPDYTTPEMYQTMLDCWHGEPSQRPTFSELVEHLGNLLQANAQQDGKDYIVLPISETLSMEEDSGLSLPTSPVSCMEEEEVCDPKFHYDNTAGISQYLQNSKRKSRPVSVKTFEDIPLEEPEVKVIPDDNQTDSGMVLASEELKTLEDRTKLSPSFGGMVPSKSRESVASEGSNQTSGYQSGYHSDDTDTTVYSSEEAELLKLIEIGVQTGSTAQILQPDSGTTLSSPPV
A further series concerns caspase-3. The series is described as follows: Active caspase-3 level. In kind it is cell-based, human.
In another series the test system is p53. Kind of series: Active p53 level. The format is cell-based, human.
The next series has as its system BAX. The series is described as follows: BAX level. In kind it is cell-based. The following applies: control = 1.
The test system of the next series is BCL2. The series is described as follows: BCL2 level. In kind it is cell-based. The following applies: control = 1.
In a further series the test system is WI-38. Kind of series: MTT cytotoxicity on normal lung fibroblast. The following applies: read-out: Cytotoxicity on WI-38 IC50; normal cell line, MTT assay. The format is cell-based, human.
[6] abbreviates: sorafenib reference value ref 36.
Where [7] appears, read: Homo sapiens, HCT-116, read-out: Cytotoxic activity IC50 HCT-116.
Where [8] appears, read: Homo sapiens, MCF7, read-out: Cytotoxic activity IC50 MCF-7.
Where [9] appears, read: sunitinib reference value ref 34,35.
Setting [10] is: read-out: Cytotoxic activity IC50 HCT-116, MTT assay.
Setting [11] is: read-out: Cytotoxic activity IC50 MCF-7, MTT assay.

Read-outs that look alike come from different tables or passages of the source.

`CNC(=O)c1cc(Oc2ccc(NC(=O)Nc3ccc(Cl)c(C(F)(F)F)c3)cc2)ccn1` [Sorafenib]: the IC50 (in general, the concentration at which inhibition is half-maximal) in the series on HCT-116 [1] (setting [6]) is 18.6 ± 1.9 µM; with MCF-7 [2] (setting [6]), 16 ± 3.6 µM.
Take `O=C(CCc1nc2cc(Cl)ccc2[nH]c1=O)Nc1ccccc1O` [Compound 9, 3-(6-Chloro-1,2-dihydro-2-oxoquinoxalin-3-yl)-N-(2-hydroxyphenyl)propanamide]: the IC50 was found to be 7.19 ± 0.7 µM in the series with HCT-116 [3] (setting [7]), 6.92 ± 0.5 µM in the series with MCF-7 [4] (setting [8]), 86.1 ± 4.1 µM in [5] and 0.131 µM against VEGFR-2. For the same compound, in the series on HCT-116 [3], the “SI (HCT-116)” value stood at 11.98. Besides, the “SI (MCF-7)” value with MCF-7 [4] is on record as 12.44.
Take `CCN(CC)CCNC(=O)c1c(C)[nH]c(/C=C2\C(=O)Nc3ccc(F)cc32)c1C` [Sunitinib]: the “Caspase 3” value in the series with caspase-3 (MCF-7 cells, control 47.88 ± 13.15) came to 384.53 ± 8.40 pg/mL. The “Caspase 3 Fld” value in the series on caspase-3 (vs control) amounted to 8.031 fold. In the series with p53 (MCF-7 cells, control 22.19 ± 8.39), this compound had a p53 of 278.34 ± 5.27 pg/mL. Further, the “p53 Fld” value with p53 (vs control) stood at 12.543 fold. The figures for the half-inhibitory concentration (IC50) in the series with HCT-116 [1] (setting [9]) and in the series with MCF-7 [2] (setting [9]) were 3.42 ± 0.5 µM and 4.77 ± 0.2 µM, respectively.
As to `COc1cccc2c1C(=O)c1c(O)c3c(c(O)c1C2=O)C[C@@](O)(C(=O)CO)C[C@@H]3O[C@H]1C[C@H](N)[C@H](O)[C@H](C)O1` [DOX, Doxorubicin, reference compound], the IC50 with HCT-116 [3] (setting [7]) turned out to be 9.27 ± 0.3 µM; in the series on MCF-7 [4] (setting [8]), 7.43 ± 0.2 µM; in [5], 6.72 ± 0.5 µM. Besides, the “SI (HCT-116)” value in the series on HCT-116 [3] came to 0.72. The “SI (MCF-7)” value with MCF-7 [4] turned out to be 0.9.
On to `Cc1ccccc1NC(=O)CCc1nc2cc(Cl)ccc2[nH]c1=O` [Compound 13, 3-(6-Chloro-1,2-dihydro-2-oxoquinoxalin-3-yl)-N-o-tolylpropanamide], for which the IC50 in the series on HCT-116 [3] (setting [7]) was found to be 22.2 ± 1.9 µM; in the series with MCF-7 [4] (setting [8]), 18.9 ± 1.4 µM.
With `Cc1ccc(NC(=O)CCc2nc3cc(Cl)ccc3[nH]c2=O)cc1` [Compound 11, 3-(6-Chloro-1,2-dihydro-2-oxoquinoxalin-3-yl)-N-p-tolylpropanamide], the results for the IC50 in the series with HCT-116 [3] (setting [7]) and in the series on MCF-7 [4] (setting [8]) were 61.4 ± 3.4 µM and 54 ± 3.1 µM, respectively.
Turning to `CN[C@@H]1C[C@H]2O[C@@](C)([C@@H]1OC)n1c3ccccc3c3c4c(c5c6ccccc6n2c5c31)C(=O)NC4` [Staurosporine], the results for the BAX fold change in the series on BAX and in the series with BAX (listed as staurosporine) were 7.5517 fold change and 7.55 fold change, respectively. Besides, the BCL2 fold change with BCL2 is reported as 0.3248 fold change; in the series on BCL2 (listed as staurosporine) it was 0.33 fold change.
Take `O=C(CCc1nc2cc(Cl)ccc2[nH]c1=O)Nc1ccc(C(=O)O)cc1` [Compound 16, 4-(3-(6-Chloro-1,2-dihydro-2-oxoquinoxalin-3-yl)propanamido)benzoic acid]: the IC50 with HCT-116 [3] (setting [7]) is 75.1 ± 3.6 µM; in the series on MCF-7 [4] (setting [8]), 67.2 ± 3.5 µM. In addition, in the series with HCT-116 [3], the “Cytotoxicity grade HCT-116” value is reported as “weak (51–100 (weak))”. The “Cytotoxicity grade MCF-7” value in the series with MCF-7 [4] is listed as “weak (51–100 (weak))”.
As for `O=C(CCc1nc2cc(Cl)ccc2[nH]c1=O)Nc1ccccc1` [Compound 5, 3-(6-Chloro-1,2-dihydro-2-oxoquinoxalin-3-yl)-N-phenylpropanamide], the IC50 with HCT-116 [3] (setting [7]) worked out at 45.5 ± 2.7 µM; in the series on MCF-7 [4] (setting [8]), 39 ± 2.4 µM. The “Cytotoxicity grade HCT-116” value in the series on HCT-116 [3] is “moderate (21–50 (moderate))”. The “Cytotoxicity grade MCF-7” value in the series on MCF-7 [4] is recorded as “moderate (21–50 (moderate))”.
On to “4-(3-(6-Chloro-1,2-dihydro-2-oxoquinoxalin-3-yl)propaneamido)-4-oxobutanoic acid [Compound 20]”, for which the IC50 is 26.4 ± 3.8 µM in the series with HCT-116 [3] (setting [10]), 10.2 ± 3.3 µM in the series with MCF-7 [4] (setting [11]) and 93 ± 2.2 µM in the series on WI-38. In the series on HCT-116 [3], the “SI (HCT-116)” value is recorded as 3.52. Moreover, in the series on MCF-7 [4], the “SI (MCF-7)” value is on record as 9.15.
In the case of “2,4-Dichloro-N′-(3-(6-chloro-3-oxo-3,4-dihydroquinoxalin-2-yl)-propanoyl) benzohydrazide [Compound 19]”, in the series on HCT-116 [3], the “Cytotoxicity grade HCT-116” value was “very strong (1–10 (very strong))” and the “SI (HCT-116)” value is given as 11.58. The IC50 in the series with HCT-116 [3] (setting [10]) was found to be 6.18 ± 2.1 µM. In the series with MCF-7 [4], the “Cytotoxicity grade MCF-7” value is given as “very strong (1–10 (very strong))” and the “SI (MCF-7)” value was 14.01. For the same compound, the IC50 in the series on MCF-7 [4] (setting [11]) worked out at 5.11 ± 0.8 µM. For the same compound, the IC50 with WI-38 turned out to be 71.6 ± 2.8 µM.
As for `Cc1cccc(NC(=O)CCc2nc3cc(Cl)ccc3[nH]c2=O)c1` [Compound 12, 3-(6-Chloro-1,2-dihydro-2-oxoquinoxalin-3-yl)-N-m-tolylpropanamide], the half-maximal inhibitory concentration (IC50) in the series on HCT-116 [3] (setting [7]) was found to be 28.4 ± 2.2 µM; in the series with MCF-7 [4] (setting [8]) it was 24.6 ± 1.9 µM.
Turning to “2-(2-(3-(6-Chloro-3-oxo-3,4-dihydroquinoxalin-2-yl)propanoyl)hydrazine-1-carbonyl) benzoic acid [Compound 21]”, the IC50 in the series on HCT-116 [3] (setting [10]) was determined as 48.2 ± 2.7 µM; in the series on MCF-7 [4] (setting [11]), 41.5 ± 2.5 µM.
